Screening results from PubChem.
RGS4 pot – potentiators or activators of RGS4; AID 463111; B-score at 10 µM; 310,000 compounds, 0.92% hits; HEK293 M3R/inducible RGS4, carbachol calcium flux Fluo4; stronger effect = lower value;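 active means B-score of the integrated calcium signal more than 4 SD below the library mean, with starting fluorescence not abnormally high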;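 further: negative B-score means reduced calcium response which marks RGS4 activation or potentiation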
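Test system: HEK293 cells with stable M3R and inducible RGS4; also added: carbachol at ECmax as muscarinic agonist stimulus; schedule: dye loading 30 min 37 °C, buffer rest 30 min RT; technique: kinetic calcium fluorescence imaging with Fluo4-AM dye, 2 µM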
RGS4 block – human RGS4 inhibition. P49798. HEK293 M3R/RGS4 inducible, Fluo-4 calcium flux; stronger effect = higher value; triggered by carbachol at its EC20. B-score at 10 µM. 310,000 compounds, 0.45% hits. AID 463165;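 active means B-score, a plate-corrected calcium signal, over three deviations above library mean, with baseline fluorescence within five deviations of library mean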;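 further: RGS4 expression induced by doxycycline in cells with stable M3 receptor; B-score is computed from the integrated fluorescence ratio over baseline after carbachol; higher B-score means a larger calcium signal and so more RGS4 inhibition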
Target sequence (P49798 whole entry, looked up): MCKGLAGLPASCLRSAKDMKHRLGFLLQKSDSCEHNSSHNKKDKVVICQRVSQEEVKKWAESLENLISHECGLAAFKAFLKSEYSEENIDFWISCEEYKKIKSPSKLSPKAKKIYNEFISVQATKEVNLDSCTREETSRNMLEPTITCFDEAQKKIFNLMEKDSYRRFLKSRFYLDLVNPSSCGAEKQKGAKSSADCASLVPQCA
MrgX1 agonist – agonists of human MrgX1 receptor | Q96LB2 | MrgX1-HEK293 cells, Fluo-4 calcium fluorescence, agonist mode; stronger effect = higher value | B-score at 10 µM | 310,000 compounds, 0.44% hits | AID 588627;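 active means calcium response B-score plate-corrected fluorescence ratio at least 3 library SD, with starting fluorescence B-score inside 5 SD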
Target sequence (Q96LB2 whole entry, looked up): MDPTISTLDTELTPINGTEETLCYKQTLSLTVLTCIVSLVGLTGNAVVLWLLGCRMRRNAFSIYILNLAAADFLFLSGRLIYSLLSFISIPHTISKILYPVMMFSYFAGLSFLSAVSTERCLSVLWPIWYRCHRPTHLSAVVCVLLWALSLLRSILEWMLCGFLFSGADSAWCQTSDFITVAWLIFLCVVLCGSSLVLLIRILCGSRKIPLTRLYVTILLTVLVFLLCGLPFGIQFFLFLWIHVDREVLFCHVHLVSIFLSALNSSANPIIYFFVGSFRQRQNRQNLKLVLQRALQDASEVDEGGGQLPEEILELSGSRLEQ
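Material: HEK293 cells stably expressing human MrgX1 receptor | Quantity: 15,000 cells per well | Times: Cells plated overnight, dye loaded 0.5 h 37 °C, 0.5 h room temperature | Measured by: Kinetic Fluo-4 NW fluorescence of intracellular calcium | Control set: Positive and negative controls per plate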
MrgX1 antagonist – antagonists of human MrgX1 receptor. Q96LB2. MRGX1-HEK293 calcium flux, Fluo-4, BAM8-22 antagonism; stronger effect = lower value. B-score at 10 µM. 310,000 compounds, 1.3% hits;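 active means calcium-response B-score plate-corrected more than 3 library SD below zero, starting fluorescence within 5 deviations, no agonist response on first addition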;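 further: peak minus trough fluorescence over baseline after final BAM8-22 challenge near maximal dose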
MrgX1 allo act – human MrgX1 positive allosteric modulation, primary screen; Q96LB2; MrgX1-HEK293, Fluo-4 calcium flux, FDSS; stronger effect = higher value; B-score at 10 µM; 310,000 compounds, 0.63% hits; AID 588675;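 active means plate-corrected calcium response at least 3 library SD above typical, normal starting fluorescence, not activating the receptor alone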;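 further: compound read alongside a low EC10 to EC30 dose of BAM8-22 agonist; peak minus trough fluorescence over baseline measured at the second addition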
Kir21 inh – Kir2.1 (mouse) channel inhibition. 310,000 compounds, 0.85% hits. HEK293-Kir2.1, FluxOR thallium flux fluorescence; stronger effect = lower value. P35561. B-score at 10 µM;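 active means fluorescence ratio B-score at or below minus 3 SD of library scores, with starting-brightness B-score within 2 SD, cut at about -4.2 in these data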;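 further: channel flux triggered by added potassium and thallium sulfate stimulus; B-score of peak minus minimum fluorescence over baseline after thallium stimulus; more negative B-score means stronger Kir2.1 block with less thallium influx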
An asterisk follows results filed as active; i = inactive; / = not tested or not shown. The list is not random: actives were taken first. Their share in the collection is about 4.1%.

SMILES	RGS4 pot	RGS4 block	MrgX1 agonist	MrgX1 antagonist	MrgX1 allo act	Kir21 inh
O=C(CSc1nc(-c2ccc(F)cc2)cc(C(F)(F)F)n1)NCc1cccs1	i	i	i	i	i	-1.3
O=[N+]([O-])c1ccc(S(=O)(=O)N2CCSC2c2ccco2)cc1 (centres undefined)	i	i	i	i	i	-4.6*
O=c1oc2ccccc2nc1/C=C(\O)c1ccccc1	i	i	i	i	i	1.5
C/C(=N/NC(=O)CSc1nc2ccccc2n1C)c1ccncc1	i	i	i	i	i	-0.62
COC(=O)C1=C(N)c2c(F)cccc2C1(C#N)c1ccccc1 (centres undefined)	i	i	i	i	i	0.92
COC(=O)C1=NN(C(=O)c2ccc(Cl)cc2)C(O)(c2ccccc2)C1 (centres undefined)	i	i	39*	i	i	-0.5
CSC(SC)=C(C#N)C(=O)c1ccccc1	i	i	i	i	i	-4.4*
CCOc1ccc(N2C(=O)S/C(=C\c3ccc(O)c(OC)c3)C2=O)cc1	i	i	i	i	i	2
CC(OC(=O)Cc1coc2ccc3ccccc3c12)C(=O)Nc1ncc(Cl)cc1Cl (centres undefined)	i	i	i	i	i	-5.6*
Cc1ccc2c(CC(=O)OC(C)C(=O)Nc3ncc(Cl)cc3Cl)coc2c1 (centres undefined)	i	i	i	i	i	-4.5*
CCc1ccccc1N(CC(=O)N1CCN(c2ccc(F)cc2)CC1)S(C)(=O)=O	i	i	i	i	i	-0.24
COc1cccc(/C=C/C(=O)c2cccc([N+](=O)[O-])c2)c1OC	i	i	i	i	i	-0.49
CC(=O)Nc1cccc(C(=O)/C=C/c2ccc(/C=C/C(=O)c3cccc(NC(C)=O)c3)cc2)c1	i	4.8*	i	i	i	1.8
OC(CNCC1(N2CCCCC2)CCCCC1)COc1ccc(Cl)cc1Cl (centres undefined)	i	i	i	i	i	-9.3*
O=C(CSc1nc2c(cnn2-c2ccc(F)cc2)c(=O)[nH]1)Nc1nccs1	i	i	i	i	i	-0.21
CCCNC(=O)Cn1c(=O)n(CC(=O)N2CCCCC2)c(=O)c2sccc21	i	i	i	i	i	-1.4
N#CC1=C(N)N(c2ccccc2)C(c2cccc([N+](=O)[O-])c2)C1(C#N)C#N (centres undefined)	i	i	i	i	i	-9.7*
O=C1NCC(c2ccccc2)C1C(=O)N/N=C/c1ccc(Cl)s1 (centres undefined)	i	i	31*	i	i	-0.57
CC(C)C(CCNCc1ccccn1)c1ccc(Cl)cc1 (centres undefined)	i	i	i	i	i	-4.4*
Cc1ccc(NS(=O)(=O)c2ccc(NC(=O)C(C)Sc3ccc(Cl)cc3)cc2)c(C)c1 (centres undefined)	i	i	i	i	i	1
Fc1ccc(NC(=S)N2N=CCC2c2ccccc2)cc1 (centres undefined)	i	i	i	i	i	-0.73
CC(C)(C)C(=O)/C(C#N)=C/c1cccs1	i	i	i	i	i	-0.05
COCCN(C(=O)COC(=O)CCc1ccccc1OC)c1c(N)n(Cc2ccccc2)c(=O)[nH]c1=O	i	i	i	-6*	i	0.98
O=C(O)c1cccc(N2C(=O)c3ccc(C(=O)c4cccc([N+](=O)[O-])c4)cc3C2=O)c1	i	i	i	i	i	-0.29
CCCC(C(=O)NCc1ccco1)N(C(=O)CNS(=O)(=O)c1ccc(Cl)cc1)C1CCCC1 (centres undefined)	i	i	i	-6.7*	i	-0.1
SMILES	RGS4 pot	RGS4 block	MrgX1 agonist	MrgX1 antagonist	MrgX1 allo act	Kir21 inh
CCC(C(=O)NCc1ccc(C)cc1)c1ccccc1 (centres undefined)	i	i	i	i	i	-0.65
C/C(=N\NC(=S)NCCc1ccccc1)c1ccc(O)cc1O	i	i	i	i	i	-2.9
COC(=O)/C(C#N)=C/c1c(N2CCN(c3ccccc3)CC2)nc2c(C)cccn2c1=O	i	i	/	/	/	1.5
Nc1c(/C=C2\C=Nc3ccccc32)c(=O)nc2sc(CC(=O)N3CCOCC3)nn12	i	i	i	i	10*	1.5
C#CCOCCOCCOCCNc1nc(N2CCN(C(=O)Cn3cc(CCO)nn3)CC2)nc(N2CCN(C(=O)[C@H](C(C)C)n3cc(CCO)nn3)CC2)n1	i	i	i	i	i	-0.21
CC(C)OCCCN(C)C1CCN(S(=O)(=O)c2csc(C(N)=O)c2)CC1	i	i	i	i	i	0.13
CC1(C)CC2CC(C)(CN2S(=O)(=O)c2cccc(N)c2)C1 (centres undefined)	i	i	i	i	i	1.2
CC(NCC(O)COCc1ccc(Cl)cc1)c1ccccc1 (centres undefined)	i	i	i	i	i	-8.5*
C/C(=N\Nc1ccc([N+](=O)[O-])cc1)c1ccc(O)cc1	i	i	i	-5.6*	i	-0.39
COc1ccccc1N/C(N)=N/c1nc(C)cc(C)n1	i	i	i	i	i	1.1
O=C(NNC(=O)c1cc(Cl)ccc1O)c1cccc(S(=O)(=O)N2CCOCC2)c1	i	i	i	-4.8*	i	2.1
COC(=O)COn1c(SCC(=O)OC)nc2ccccc2c1=O	i	i	i	-4.6*	i	1.1
Cc1noc(C)c1COc1ncnc2ccccc12	i	i	i	i	i	1.5
N#CC1=C(SCc2ccccc2)NC(=O)CC1c1ccccc1 (centres undefined)	i	i	i	i	i	-11*
CC(=O)c1cccc(Oc2cc(NN3CCCCC3)c([N+](=O)[O-])cc2[N+](=O)[O-])c1	-7.3*	i	i	i	i	-0.69
O=C(CSCc1ccccc1Br)N/N=C/c1ccc2c(c1)OCO2	i	i	i	i	i	-0.06
N#CC1CC(c2ccc([N+](=O)[O-])cc2)=NN1c1ccc([N+](=O)[O-])cc1 (centres undefined)	i	i	i	-6.2*	i	-1.6
Cc1cccc(C(=O)N2CCCC(N3CCN(Cc4ccc5c(c4)OCO5)CC3)C2)n1 (centres undefined)	i	i	i	i	i	-0.16
Cc1cccc(C(=O)Oc2ccc(/C=N/O)cc2)c1	i	i	i	i	7.7*	0.65
C=C(C(=O)c1ccccc1)C(C(=C)C(=O)c1ccccc1)c1ccc(OC)cc1	i	i	i	i	i	0.92
